MIC and Activity data for six molecules are collected here from ChEMBL document CHEMBL4665692, “Synthesis and Antimicrobial Activity of Burkholderia-Related 4-Hydroxy-3-methyl-2-alkenylquinolines (HMAQs) and Their N-Oxide Counterparts” (2020).

Each structure is given as a SMILES string. In brackets after ≈: the same amount, converted by molar mass. Activity calls are given as the source filed them. No cut-off for these calls is given here.

For test [1], the system named is Bacillus subtilis. The test can be described thus: Antibacterial activity against Bacillus subtilis after 48 hrs by CLSI protocol based broth microdilution assay. In kind it is functional. In a few lines:
(§1)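 Strains (B. subtilis PY79, P. peoriae LMG1611, S. aureus Newman, S. agalactiae ATCC27956, E. coli ATCC25922, P. aeruginosa PA14, P. fluorescens LMG1794, X. campestris Xg, A. pleuropneumoniae) were grown overnight in TSB at 30 °C with shaking, then suspended in Mueller-Hinton broth, final OD600 0.01. Twofold-series compound, 100 to 0.78 μM, from 20 mM DMSO stock. Incubated 48 h, 30 °C, 250 rpm; OD600 read; MIC.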
In general terms: Broth dilution looks for growth in wells or tubes with falling amounts of substance.

Test [2] relates to Escherichia coli. The test can be described thus: Antibacterial activity against Escherichia coli after 48 hrs by CLSI protocol based broth microdilution assay. In kind it is functional. The method, boiled down: as §1
Test [3] relates to Fusarium solani. The test can be described thus: Antifungal activity against Fusarium solani after 48 hrs by CLSI protocol based broth microdilution assay. In kind it is functional. The method, boiled down:
(§2)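 Molds (A. niger, F. oxyporum, F. solani, Mucorales TM29) were grown 4 days at 25 °C on PDA, and spores were harvested in sterile water and counted by hemacytometer. Spores (2 × 10⁴ mL⁻¹) went into L-glutamine RPMI 1640, MOPS-buffered to pH 7.0, with serially diluted compound (top 100 μM). Incubated 2 days at room temperature; OD600 read; MIC.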

Test [4] concerns Cryptococcus neoformans. In words: Antifungal activity against Cryptococcus neoformans after 48 hrs by CLSI protocol based broth microdilution assay. In kind it is functional.
Test [5] concerns Mucorales. In words: Antifungal activity against Mucorales after 48 hrs by CLSI protocol based broth microdilution assay. In kind it is functional. In a few lines: as §2
In test [6] the test system is Fusarium oxysporum. The test can be described thus: Antifungal activity against Fusarium oxysporum after 48 hrs by CLSI protocol based broth microdilution assay. In kind it is functional. The method, boiled down:
as §2

The test system of test [7] is Pseudomonas fluorescens. The test can be described thus: Antibacterial activity against Pseudomonas fluorescens after 48 hrs by CLSI protocol based broth microdilution assay. In kind it is functional. The method, boiled down: as §1
Test [8] is described as follows: Antibacterial activity against Paenibacillus peoriae after 48 hrs by CLSI protocol based broth microdilution assay. In kind it is functional. In a few lines:
as §1

For test [9], the system named is Aspergillus niger. In words: Antifungal activity against Aspergillus niger after 48 hrs by CLSI protocol based broth microdilution assay. In kind it is functional. In a few lines:
as §2

Test [10] deals with Staphylococcus aureus. The test can be described thus: Antibacterial activity against Staphylococcus aureus after 48 hrs by CLSI protocol based broth microdilution assay. In kind it is functional. In a few lines: as §1
Test [11] has as its system Xanthomonas campestris. The test can be described thus: Antibacterial activity against Xanthomonas campestris after 48 hrs by CLSI protocol based broth microdilution assay. In kind it is functional. The method, boiled down:
as §1

Test [12] has as its system Pseudomonas aeruginosa. The test can be described thus: Antibacterial activity against Pseudomonas aeruginosa after 48 hrs by CLSI protocol based broth microdilution assay. In kind it is functional. In a few lines:
as §1

For test [13], the system named is Actinobacillus pleuropneumoniae. The test can be described thus: Antibacterial activity against Actinobacillus pleuropneumoniae after 48 hrs by CLSI protocol based broth microdilution assay. In kind it is functional. The method, boiled down: as §1
The test system of test [14] is Candida albicans. The test can be described thus: Antifungal activity against Candida albicans after 48 hrs by CLSI protocol based broth microdilution assay. In kind it is functional.
For test [15], the system named is Streptococcus agalactiae. The test can be described thus: Antibacterial activity against Streptococcus agalactiae after 48 hrs by CLSI protocol based broth microdilution assay. In kind it is functional. In a few lines: as §1
In test [16] the test system is hmqA (Burkholderia ambifaria). In words: Inhibition of beta-galactosidase hmqA mutant (Burkholderia ambifaria) by lacZ reporter gene assay.

As to `CCCCC/C=C/Cc1c(C)c(=O)c2ccccc2n1O`, the MIC in [1] was 1.56 µM (≈ 0.445 µg/mL); in test [2], 6.25 µM (≈ 1.78 µg/mL); in [3], above 100 µM; in test [4], 12.5 µM (≈ 3.57 µg/mL); in test [5] it was above 100 µM; in test [6] it was above 100 µM. Moreover, the MIC is 25 µM (≈ 7.13 µg/mL) in test [7]; 1.56 µM (≈ 0.445 µg/mL) in test [8]; above 100 µM in [9]; 1.56 µM (≈ 0.445 µg/mL) in test [10]; 3.13 µM (≈ 0.893 µg/mL) in test [11]; 25 µM (≈ 7.13 µg/mL) in test [12]. The MIC in [13] was 1.56 µM (≈ 0.445 µg/mL); in test [14] it was above 100 µM; in test [15] it was 1.56 µM (≈ 0.445 µg/mL).
In the case of `CCCC/C=C/Cc1c(C)c(=O)c2ccccc2n1O`, the MIC is 1.56 µM (≈ 0.423 µg/mL) in test [1]; 25 µM (≈ 6.78 µg/mL) in test [2]; above 100 µM in test [3]; 50 µM (≈ 13.6 µg/mL) in test [4]; above 100 µM in test [5]; above 100 µM in test [6]. For the same molecule, the MIC in test [7] is 50 µM (≈ 13.6 µg/mL); in test [8], 1.56 µM (≈ 0.423 µg/mL); in test [9], above 100 µM; in [10] it was 1.56 µM (≈ 0.423 µg/mL); in test [11], 6.25 µM (≈ 1.7 µg/mL); in [12] it was 50 µM (≈ 13.6 µg/mL). The MIC in test [13] was 1.56 µM (≈ 0.423 µg/mL); in test [14], above 100 µM; in [15], 1.56 µM (≈ 0.423 µg/mL).
With `CCCC/C=C/Cc1[nH]c2ccccc2c(=O)c1C`, the MIC in test [1] was 1.56 µM (≈ 0.398 µg/mL); in test [2], 100 µM (≈ 25.5 µg/mL); in test [3] it was above 100 µM; in test [4], 3.13 µM (≈ 0.799 µg/mL); in test [5], 6.25 µM (≈ 1.6 µg/mL); in test [6], 12.5 µM (≈ 3.19 µg/mL). In addition, the MIC in test [7] is 25 µM (≈ 6.38 µg/mL); in test [8], 12.5 µM (≈ 3.19 µg/mL); in test [9] it was above 100 µM; in test [10], 1.56 µM (≈ 0.398 µg/mL); in [11] it was 100 µM (≈ 25.5 µg/mL); in [12], above 100 µM. In addition, the MIC is 3.13 µM (≈ 0.799 µg/mL) in test [13], above 100 µM in [14] and 1.56 µM (≈ 0.398 µg/mL) in [15]. Besides, in [16], the outcome was Active.
With `CCCCCC/C=C/Cc1[nH]c2ccccc2c(=O)c1C`, the MIC was 1.56 µM (≈ 0.442 µg/mL) in test [1]; 100 µM (≈ 28.3 µg/mL) in test [2]; 6.25 µM (≈ 1.77 µg/mL) in test [3]; 1.56 µM (≈ 0.442 µg/mL) in test [4]; 12.5 µM (≈ 3.54 µg/mL) in test [5]; 12.5 µM (≈ 3.54 µg/mL) in test [6]. Moreover, the MIC in test [7] is 50 µM (≈ 14.2 µg/mL); in test [8] it was 12.5 µM (≈ 3.54 µg/mL); in test [9] it was above 100 µM; in [10] it was 1.56 µM (≈ 0.442 µg/mL); in test [11], 100 µM (≈ 28.3 µg/mL); in test [12], above 100 µM. In addition, the MIC in test [13] is 1.56 µM (≈ 0.442 µg/mL); in test [14], above 100 µM; in test [15] it was 1.56 µM (≈ 0.442 µg/mL).
`CCCCCC/C=C/Cc1c(C)c(=O)c2ccccc2n1O`: the MIC in test [1] was 3.13 µM (≈ 0.937 µg/mL); in test [2], 6.25 µM (≈ 1.87 µg/mL); in test [3], above 100 µM; in test [4], 6.25 µM (≈ 1.87 µg/mL); in test [5] it was above 100 µM; in test [6], above 100 µM. For the same molecule, the MIC in [7] was 25 µM (≈ 7.49 µg/mL); in test [8], 1.56 µM (≈ 0.467 µg/mL); in [9] it was above 100 µM; in test [10] it was 1.56 µM (≈ 0.467 µg/mL); in [11], 12.5 µM (≈ 3.74 µg/mL); in test [12], 12.5 µM (≈ 3.74 µg/mL). The MIC in [13] is 1.56 µM (≈ 0.467 µg/mL); in test [14], above 100 µM; in [15], 1.56 µM (≈ 0.467 µg/mL).
On to `CCCCC/C=C/Cc1[nH]c2ccccc2c(=O)c1C`, for which the MIC in test [1] was 1.56 µM (≈ 0.42 µg/mL); in test [2], 100 µM (≈ 26.9 µg/mL); in [3] it was above 100 µM; in test [4] it was 1.56 µM (≈ 0.42 µg/mL); in [5] it was 12.5 µM (≈ 3.37 µg/mL); in [6], above 100 µM. Further, the MIC in test [7] was 25 µM (≈ 6.73 µg/mL); in [8], 12.5 µM (≈ 3.37 µg/mL); in [9], above 100 µM; in test [10], 1.56 µM (≈ 0.42 µg/mL); in [11], 100 µM (≈ 26.9 µg/mL); in test [12], 50 µM (≈ 13.5 µg/mL). Besides, the MIC in [13] was 1.56 µM (≈ 0.42 µg/mL); in test [14] it was above 100 µM; in [15], 1.56 µM (≈ 0.42 µg/mL). The result in test [16] was Active.

Usually MIC stands for the least concentration at which growth counts as inhibited. A lower MIC goes with inhibition by little substance.
